ERAP1 HTS inh – human ERAP1 aminopeptidase inhibitors, primary screen, biochemical, single point, plate reader. AID 652197, 2013. 340,000 compounds, 0.15% hits. inhibition, % at 10.7 µM. recombinant ERAP1, Leu-AMC fluorescence, 60 min. Endoplasmic reticulum aminopeptidase 1 (Homo sapiens), Q9NZ08;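 active means mean replicate inhibition of at least 30%, or all replicates individually reaching that 30% level; inactive means mean below 30% and not every replicate reaching it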
PDI inh – inhibitors of human PDI, primary screen, biochemical, turbidity, single point, plate reader. Protein disulfide-isomerase (Homo sapiens), P07237. PDI insulin aggregation turbidity, A650, 90 min. inhibition, % at 10 µM. 350,000 compounds, 0.052% hits;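 active means mean inhibition across replicates of 30% or more, whatever share of single replicates reach that level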
Target sequence (P07237 whole entry, looked up): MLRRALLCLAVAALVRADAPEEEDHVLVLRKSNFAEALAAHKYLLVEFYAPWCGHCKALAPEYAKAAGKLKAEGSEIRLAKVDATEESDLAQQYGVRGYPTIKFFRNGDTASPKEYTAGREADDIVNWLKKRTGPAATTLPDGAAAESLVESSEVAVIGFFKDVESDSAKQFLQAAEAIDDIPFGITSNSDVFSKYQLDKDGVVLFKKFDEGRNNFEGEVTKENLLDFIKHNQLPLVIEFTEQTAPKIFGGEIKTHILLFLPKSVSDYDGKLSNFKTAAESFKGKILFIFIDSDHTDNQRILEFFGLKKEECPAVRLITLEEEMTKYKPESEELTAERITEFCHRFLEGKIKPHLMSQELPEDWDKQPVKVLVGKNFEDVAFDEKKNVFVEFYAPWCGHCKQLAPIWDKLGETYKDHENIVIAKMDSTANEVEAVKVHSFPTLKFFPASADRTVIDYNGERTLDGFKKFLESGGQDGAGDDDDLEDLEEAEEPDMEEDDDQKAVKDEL
FGF22 binding – binders of human FGF22 protein, primary screen, FGF22 synaptogenesis inhibitor project, biophysical, thermal shift, single point; activity (Tm shift, normalised), % at 9.99 µM; Fibroblast growth factor 22 (Homo sapiens), Q9HCT0; recombinant FGF22 thermal shift, SYPRO orange fluorescence; percent of sucrose octasulfate shift, DMSO zero; 340,000 compounds, 1.5% hits;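 active means mean Tm shift, scaled 0 neutral to 100 positive control, at about 1.3% or above, every replicate too, limit read from the data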
S100A4 inh HTS – inhibitors of S100A4-myosin IIA peptide binding, primary screen, biochemical, fluorescence polarization, TAMRA-MyoIIA peptide; Protein S100-A4 (Homo sapiens), P26447; inhibition, % at 10.7 µM; 360,000 compounds, 0.14% hits;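 active means mean inhibition of at least 70% across replicates, with every replicate also reaching that level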
Target sequence (P26447 whole entry, looked up): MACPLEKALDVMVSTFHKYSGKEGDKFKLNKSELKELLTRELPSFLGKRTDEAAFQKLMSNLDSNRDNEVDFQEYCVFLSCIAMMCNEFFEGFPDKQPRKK
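Compound dosing: one dose per compound; test system: human S100A4 monomer with TAMRA-labelled myosin IIA peptide; probe or stimulus: TAMRA-labelled myosin IIA heavy-chain peptide probe, 5 nM; medium: HEPES buffer with Ca2+, pH 7.2; schedule: 5 min incubation before reading; benchmarks: neutral control DMSO, positive control TFP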
ERp5 inh – inhibitors of ERp5-driven insulin aggregation, primary screen, biochemical, turbidity, absorbance 650 nm, single point | Protein disulfide-isomerase A6 (Homo sapiens), Q15084 | 90 min | inhibition, % at 9.99 µM | 350,000 compounds, 0.05% hits | AID 651711, 2012;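 active means mean replicate inhibition above about 25%, with every replicate also reaching it, limit read from the data, passing the limit was not always enough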
Of the large screens only hits and unclear results are named; the others gave an inactive call; ! = not active in a repeat. This is one part of a sample in which hits are shown more often than they occur.

CN1CCN(S(=O)(=O)c2cccc(C(=O)N(C)CC(=O)Nc3ccc(F)c(F)c3F)c2)CC1	ERAP1 HTS inh 99
O=C(O)CN1C(=O)/C(=C\c2ccc(OC(=O)c3ccco3)cc2)SC1=S	PDI inh 43
CC(C)NS(=O)(=O)c1ccc(OCC(=O)Nc2ccc3c(c2)OCO3)cc1	none
O=C(C[C@H]1C=C[C@@H](NC(=O)Nc2ccc3c(c2)OCO3)[C@H](CO)O1)NCc1ccc(F)cc1	none (no result: PDI inh)
CCOC(=O)Cc1csc(NC(=O)CSc2ncnc3c2cnn3-c2ccc(OC)cc2)n1	none (no result: ERAP1 HTS inh, FGF22 binding, S100A4 inh HTS, ERp5 inh)
COc1cccc(N(CC(=O)NCC2CCCO2)C(=O)CNS(=O)(=O)c2ccccc2)c1 (configuration not stated)	FGF22 binding 44
C[C@H]1CCCCO[C@H](CN(C)Cc2ccccc2)[C@@H](C)CN([C@@H](C)CO)C(=O)c2cc(NC(=O)Nc3cccc4ccccc34)ccc2O1	none (no result: PDI inh)
Cc1ccc(NC(=S)N(Cc2cccc(Br)c2)CC2CCC(C(=O)O)CC2)cc1 (configuration not stated)	FGF22 binding 8.2
NC(=O)COC(=O)CC12CC3CC(CC(C3)C1)C2	none (no result: ERAP1 HTS inh)
COC(=O)[C@H]1[C@H](CO)[C@H]2Cn3c(ccc(-c4ccncc4)c3=O)[C@H]2N1Cc1ccccc1F	ERAP1 HTS inh 30.3 (no result: PDI inh)
COc1cccc(C#Cc2ccc([C@H]3[C@H]4CN(C(=O)c5ccccc5)CC(=O)N4[C@H]3CO)cc2)c1	none (no result: PDI inh)
Cc1c(-n2c(SCC(=O)N(C)C3CCS(=O)(=O)C3)nc3ccccc3c2=O)c(=O)n(-c2ccccc2)n1C (configuration not stated)	none
Cc1ccc(S(=O)(=O)NNC(=O)c2ccccc2-n2cccc2)cc1	none
CC1CN(C(=O)c2cc3cc([N+](=O)[O-])ccc3s2)CC(C)O1 (configuration not stated)	FGF22 binding 44
Cc1cccc(NC(=O)c2cccc(C(=O)Nc3cccc(C)c3)c2)c1	FGF22 binding 2.0
CCn1c(SCC(=O)NCc2ccccc2)nnc1C(CO)NC(=O)c1ccccc1 (configuration not stated)	ERAP1 HTS inh 32
O=C(CNc1ccc2ccccc2c1)N/N=C/c1ccc([N+](=O)[O-])o1	FGF22 binding 43
CCOc1ccc(C(=O)N2CCN(c3cnn(-c4ccccc4)c(=O)c3Cl)CC2)cc1	FGF22 binding 44
CCOc1ccc(NC(=O)Nc2cnccn2)cc1	FGF22 binding 43
COc1cc(NC(=S)N2CCN(C(=O)C3CCCO3)CC2)c(OC)cc1Cl (configuration not stated)	FGF22 binding 44
C[C@@H]1CN([C@H](C)CO)C(=O)c2cc(NS(=O)(=O)c3ccc(F)cc3)ccc2O[C@@H](C)CCCCO[C@@H]1CN(C)C(=O)NC1CCCCC1	S100A4 inh HTS 120 (no result: PDI inh)
Cc1c(NC(=O)C2(c3ccccc3)CCCC2)c(=O)n(-c2ccccc2)n1C	none (no result: ERAP1 HTS inh, FGF22 binding, S100A4 inh HTS, ERp5 inh)
Cc1ccc(S(=O)(=O)NCC[C@H]2CC[C@H](NC(=O)CC3CC3)[C@@H](CO)O2)cc1	none (no result: PDI inh)
O=C(NCc1ccc(F)cc1)C1CCCN1C(=O)Nc1ccccc1 (configuration not stated)	none
Cc1c(O)ccc2cc(S(=O)(=O)c3ccccc3)c(=O)oc12	ERAP1 HTS inh 132
CCn1c(SCC(=O)NCCc2ccccc2)nnc1C(C)C	none
COc1ccccc1P(=O)(c1ccccc1)c1ccccc1	none
Cc1ccc(S(=O)(=O)N2[C@@H](c3ccc(C#N)cc3)C(C(=O)O)=C[C@H]2CC2CCCC2)cc1	FGF22 binding 1.4
Cc1ccc(S(=O)(=O)CCSC(=N)N)cc1	FGF22 binding 44
COc1ccc(CCNC(=O)C2(C)CCC(=O)N2Cc2ccc(F)cc2Cl)cc1OC (configuration not stated)	none
O=C(Nc1ccc(Cl)cc1)N1CCN(c2ncccn2)CC1	none
N=c1c(C(=O)NCCc2ccccc2)cc2c(=O)n3ccccc3nc2n1CCCN1CCOCC1	none
Cc1ccc(-n2c(O)c(C=Nc3cc(C)on3)c3ccccc3c2=O)c(C)c1	none
CCOC(=O)C1CCN(c2nc(N)c3c(N)nc(SCC(=O)O)cc3c2C#N)CC1	ERAP1 HTS inh 31
O=C(Oc1ccc(C(=S)N2CCOCC2)cc1)c1cccc([N+](=O)[O-])c1	none
C=CCC[C@@H](Cc1ccc(F)cc1)C(=O)OC[C@@H](C)NC(=O)[C@@H](CC=C)CC(=O)N[C@H](CO)Cc1ccccc1	FGF22 binding 1.4
Cn1cc(CN2CCN(CCc3ccccc3)C(CCO)C2)cn1 (configuration not stated)	FGF22 binding 44
CCCNC(=O)N(C)C[C@@H]1Oc2ncc(-c3ccncc3)cc2C(=O)N([C@H](C)CO)C[C@@H]1C	ERAP1 HTS inh 33!
CCOC(=O)N1CCc2c(sc(NC(=O)c3ccc(S(=O)(=O)N4CCCC4)cc3)c2C#N)C1	ERAP1 HTS inh 31 (no result: PDI inh)
COc1ccc2c3c(n(C)c2c1)[C@H](CO)N(C(=O)Nc1ccc(F)cc1)CC31CN(C(=O)Cc2ccncc2)C1	none (no result: PDI inh, FGF22 binding)
CN(C)Cc1ccccc1CNC(=O)c1ccc(Cl)c(S(=O)(=O)NC2CC2)c1	FGF22 binding 43
N=c1c(C(=O)NCCN2CCOCC2)cc2c(=O)n3ccccc3nc2n1CCc1ccccc1	ERAP1 HTS inh 51
O=C(/C=C/c1ccc(O)cc1)c1ccc(O)cc1O	PDI inh 41
Cc1cc(=O)c2n(Cc3ccccc3Cl)nc[n+]2[nH]1	none (no result: ERAP1 HTS inh, FGF22 binding, S100A4 inh HTS, ERp5 inh)
CC(C)C(NC(=O)c1ccc(F)cc1)C(=O)N1CCOCC1 (configuration not stated)	ERp5 inh 27
Cc1ccc(CC(=O)NCc2cccnc2)cc1	FGF22 binding 44 (no result: PDI inh)
Cc1ccc(-c2ccc3c(c2)O[C@@H](CN(C)C(=O)C2CC2)[C@@H](C)CN([C@@H](C)CO)S3(=O)=O)cc1	none (no result: PDI inh)
FC(F)c1nnc2c(Cl)cc(C(F)(F)F)cn12	FGF22 binding 44
Cc1nnc(SCC(=O)N2CCN(C(=O)c3ccco3)CC2)n1-c1ccccc1	FGF22 binding 43
O=C(O)c1cccc(NN=C2c3ccccc3-c3ccccc32)c1	none
COC(=O)CC/C(=N/Nc1ccc(Cl)c(Cl)c1)C(=O)OC	FGF22 binding 43
O=C(CC(CC(=O)c1ccccc1)C(=O)O)c1ccccc1	none (no result: ERAP1 HTS inh, FGF22 binding, S100A4 inh HTS, ERp5 inh)
CC=Cc1ccc2n(c1=O)C[C@@H]1N[C@H]2[C@H](C(=O)NC2CCCCC2)[C@H]1CO (mixture of isomers)	S100A4 inh HTS 81.4 (no result: PDI inh)
C[C@@H]1CCCCO[C@H](CN(C)Cc2ccccc2)[C@H](C)CN([C@H](C)CO)C(=O)c2cc(NC(=O)Nc3ccc4c(c3)OCO4)ccc2O1	none (no result: PDI inh)
CCOc1ccc(NC(=O)C2CCC(N3C(=O)C4CC=CCC4C3=O)CC2)cc1 (configuration not stated)	none (no result: FGF22 binding)
COCOCCn1cc(CN2CCS(=O)(=O)N(Cc3ccc(-c4cccc(CO)c4)cc3)C(CC(C)C)C2=O)nn1 (configuration not stated)	none
C[C@@H]1CCCCO[C@@H](CN(C)C(=O)NC2CCCCC2)[C@@H](C)CN([C@H](C)CO)C(=O)c2cc(NS(=O)(=O)c3ccc(F)cc3)ccc2O1	none (no result: PDI inh)
COc1cc(OC)cc(-c2c(-c3cccs3)c3cc(-c4cnc(N)nc4)ccc3n2C)c1	none
Nc1ccccc1Oc1c(F)c(F)c(Oc2ccccc2N)c(F)c1F	none
Cc1ccnc2nc(C(=O)OCC(=O)NC3CCCC(C)C3C)nn12 (configuration not stated)	none
O=C1NC[C@H](Cc2ccccc2)N(C[C@H]2CCCN2C[C@H](Cc2ccccc2)N2C[C@H](Cc3ccc(O)cc3)N(CC3CCCCCC3)C(=O)C2=O)C1=O	PDI inh inconclusive

Screening data as filed in PubChem BioAssay.
